Experimental data reported in ChEMBL document CHEMBL1255379, “Evaluation of Etest method for determining isavuconazole MICs against Cryptococcus gattii and Cryptococcus neoformans” (2008).
Converted amounts (≈) assume the structure as drawn.

Key:
[1] = test system: Cryptococcus gattii species complex; experiment: Antimicrobial activity against Cryptococcus gattii by Etest method; assay type: functional, Cryptococcus bacillisporus
Procedure, shortened: (§1)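 Isolates (clinical and environmental), maintained in sterile water or glycerol broth, subcultured at least twice on Sabouraud dextrose agar. Suspension adjusted to 0.5 McFarland and swabbed onto RPMI agar plates with 2% glucose; isavuconazole Etest strips applied. Incubated at 35°C, read at 48 and 72 h. MIC taken where prominent growth reduction meets the strip, raised to the next twofold level.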

[2] = test system: Cryptococcus neoformans; experiment: Antimicrobial activity against Cryptococcus neoformans by broth microdilution method; assay type: functional
Procedure, shortened: (§2)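 CLSI M27-A2 broth microdilution in RPMI 1640 with L-glutamine, no bicarbonate, MOPS-buffered to pH 7.0. Isavuconazole stock in DMSO; final concentrations 0.015 to 8 μg/ml. Inoculum 0.5 × 10³ to 2.5 × 10³ cells/ml from subcultured isolates. Incubated at 35°C. MIC read at 48 and 72 h as 50% reduction in turbidity versus drug-free control. Candida krusei ATCC 6258 and C. parapsilosis ATCC 22019 served as quality controls.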

[3] = test system: Cryptococcus neoformans; experiment: Antimicrobial activity against Cryptococcus neoformans by Etest method; assay type: functional; procedure, shortened: as §1
[4] = test system: Cryptococcus gattii species complex; experiment: Antimicrobial activity against Cryptococcus gattii by broth microdilution method; assay type: functional, Cryptococcus bacillisporus; procedure, shortened: as §2

MIC [1]: 0.003 µg/mL (≈ 0.00686 µM)
MIC50 [1]: 0.032 µg/mL (≈ 0.0731 µM)
MIC90 [1]: 0.125 µg/mL (≈ 0.286 µM)
MIC [2]: ≤ 0.015 µg/mL
MIC50 [2]: ≤ 0.015 µg/mL
MIC90 [2]: 0.06 µg/mL (≈ 0.137 µM)
MIC [3]: 0.002 µg/mL (≈ 0.00457 µM)
MIC50 [3]: 0.023 µg/mL (≈ 0.0526 µM)
MIC90 [3]: 0.047 µg/mL (≈ 0.107 µM)
MIC [4]: ≤ 0.015 µg/mL
MIC50 [4]: 0.03 µg/mL (≈ 0.0686 µM)
MIC90 [4]: 0.06 µg/mL (≈ 0.137 µM)
Structure (SMILES): C[C@@H](c1nc(-c2ccc(C#N)cc2)cs1)[C@](O)(Cn1cncn1)c1cc(F)ccc1F [ISAVUCONAZOLE]
